Laboratory results published in ChEMBL document CHEMBL4680064, “Natural product inspired optimization of a selective TRPV6 calcium channel inhibitor” (RSC Med Chem, 2020).

What was measured:
HEK293 = test: Antiproliferative activity human HEK293 cells expressing human TRPV6 assessed as cell growth inhibition at 0.4 to 100 uM after 6 days by XTT assay; assay type: cell-based; conditions: hek293, 144 h, dose 0.4-100 µM, time 6 day
[1] = biological target: T1, 5-hydroxytryptamine receptor 1A (Homo sapiens, UniProt P08908); test: Inhibition of human serotonin 5HT-1A receptor at 10 uM
T1 sequence (P08908 whole entry): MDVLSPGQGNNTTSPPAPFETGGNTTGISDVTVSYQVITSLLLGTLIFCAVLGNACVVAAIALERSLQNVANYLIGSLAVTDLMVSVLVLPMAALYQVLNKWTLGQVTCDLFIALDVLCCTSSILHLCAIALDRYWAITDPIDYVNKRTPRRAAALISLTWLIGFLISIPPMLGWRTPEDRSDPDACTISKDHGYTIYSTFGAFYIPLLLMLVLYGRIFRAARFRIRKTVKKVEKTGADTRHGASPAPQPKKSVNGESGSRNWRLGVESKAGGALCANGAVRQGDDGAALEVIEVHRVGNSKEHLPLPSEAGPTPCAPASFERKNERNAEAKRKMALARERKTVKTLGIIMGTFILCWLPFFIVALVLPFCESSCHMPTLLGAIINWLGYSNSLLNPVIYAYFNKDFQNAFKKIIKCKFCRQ

T47D = test: Cytotoxicity against human T47D cells assessed as induction of cell morphological changes at 100 uM by inverted microscopic analysis; assay type: cell-based
How it was run: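 T47D cells, cultured and treated as in the 6-day XTT proliferation assay, were photographed for morphology after exposure at 100 μM and compared with control cultures.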

## O=c1ccc(CN2CCN([C@H]3CC[C@@](O)(c4cccc(C(F)(F)F)c4)CC3)CC2)c[nH]1
HEK293
  Activity: Non-Toxic
[1]
  inhibition (INH): Not Active
T47D
  Activity: Non-Toxic
